Activity calls are given as the source filed them. The calls are words filed in the database; no cut-off is given here.
Assays:
Rattus norvegicus [1] = experiment: Antiarthritic activity in Lewis rat collagen-induced arthritis model assessed as reduction of inflammatory cell infiltration in hind paw at 3 to 30 mg/kg, po qd administered on day 15 post immunization measured after day 28 by Giemsa/safranin O staining-based assay; assay type: functional, organism-based
Procedure, shortened: (§1)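 Female Lewis rats (140−160 g), arthritis induced by porcine collagen immunization (day 0) and boost (day 7); rats with swollen joints randomized, dosed orally once daily from day 15 to day 28. Hind paws taken on day 28, fixed in 10% buffered formalin for 48 h, decalcified over 16 days, paraffin-embedded; 3 μm sections stained with Giemsa and safranin O and scored.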

[2] = Drug uptake in blood of Lewis rat collagen-induced arthritis model at 10 mg/kg, po qd administered on day 15 post immunization measured at 24 hrs on day 18; assay type: ADME, organism-based; design: dose 10 mg/kg, route oral; details: read-out: Drug uptake
Procedure, shortened: (§2)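 Collagen-arthritic Lewis rats given 3, 10 or 30 mg/kg p.o. once daily from day 15; blood levels measured on day 18 (third day of treatment) at 4, 8 and 24 h after dosing.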

Rattus norvegicus [3] = organism: Rattus norvegicus; experiment: Hepatotoxicity in rat assessed as single necrosis of hepatocytes measured for 4 weeks by GLP study; assay type: toxicity, organism-based, Hepatocyte; details: 672 h
[4] = Drug metabolism in liver microsomes (unknown origin); assay type: ADME
[5] = Oral bioavailability in Sprague-Dawley rat at 3 mg/kg administered as cassette dosing; assay type: ADME, organism-based; details: in vivo
Procedure, shortened: (§3)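 Rats were dosed i.v. at 1 mg/kg in NMP/PEG200 (3:7) and p.o. at 3 mg/kg in CMC/water/Tween (0.5:99:0.5). PK parameters were derived from blood concentration–time curves for both routes.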

[6] = Drug uptake in blood of Lewis rat collagen-induced arthritis model at 30 mg/kg, po qd administered on day 15 post immunization measured at 4 hrs on day 18; assay type: ADME, organism-based; design: dose 30 mg/kg, route oral; details: read-out: Drug uptake; procedure, shortened: as §2
Canis familiaris [7] = organism: Canis familiaris; experiment: Toxicity in dog assessed as prolongation of QT interval by telemetry study; assay type: organism-based, Canis lupus familiaris; details: in vivo
[8] = Volume of distribution at steady state in Sprague-Dawley rat at 1 mg/kg, iv and 3 mg/kg, po administered as cassette dosing; assay type: ADME, organism-based; details: in vivo, read-out: Vdss; procedure, shortened: as §3
[9] = biological target: T1, Tyrosine-protein kinase SYK (Homo sapiens, UniProt P43405)
Rattus norvegicus [10] = experiment: Antiarthritic activity in Lewis rat collagen-induced arthritis model assessed as reduction of proteoglycan loss in hind paw at 3 to 30 mg/kg, po qd administered on day 15 post immunization measured after day 28 by Giemsa/safranin O staining-based assay; assay type: functional, organism-based; procedure, shortened: as §1
[11] = biological target: Tyrosine-protein kinase JAK2 (Homo sapiens, UniProt O60674); experiment: Competitive binding affinity to human JAK2
[12] = biological target: T1, Tyrosine-protein kinase SYK; experiment: Inhibition of Syk in anti-igM stimulated human Ramos B cells assessed as phospho-BLNK level preincubated for 30 mins followed by anti-IgM stimulation measured after 15 mins by flow cytometric analysis; assay type: cell-based
Canis familiaris [13] = organism: Canis familiaris; experiment: Hepatotoxicity in dog assessed as portal inflammation measured for 4 weeks by GLP study; assay type: toxicity, organism-based, Canis lupus familiaris; details: in vivo, 672 h
Rattus norvegicus [14] = experiment: Dose normalized AUC in Sprague-Dawley rat at 1 mg/kg, iv administered as cassette dosing; assay type: ADME, organism-based; design: dose 1 mg/kg, route intravenous; details: in vivo
Procedure, shortened: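 Rat PK: i.v. 1 mg/kg in NMP/PEG200 (3:7); p.o. 3 mg/kg in CMC/water/Tween (0.5:99:0.5). Exposure values dose normalized.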

[15] = Drug uptake in blood of Lewis rat collagen-induced arthritis model at 30 mg/kg, po qd administered on day 15 post immunization measured at 24 hrs on day 18; assay type: ADME, organism-based; design: dose 30 mg/kg, route oral; details: read-out: Drug uptake; procedure, shortened: as §2
Rattus norvegicus [16] = organism: Rattus norvegicus; experiment: Hepatotoxicity in rat assessed as bile plugs measured for 4 weeks by GLP study; assay type: toxicity, organism-based; details: in vivo, 672 h
[17] = Mean residence time in Sprague-Dawley rat at 1 mg/kg, iv and 3 mg/kg, po administered as cassette dosing; assay type: ADME, organism-based; details: in vivo; procedure, shortened: as §3
hERG (KCNH2) = hERG (KCNH2) (Homo sapiens, UniProt Q12809); experiment: Inhibition of human ERG at 10 uM by manual patch clamp assay relative to control
[18] = biological target: Mitotic checkpoint serine/threonine-protein kinase BUB1 (Homo sapiens, UniProt O43683); experiment: Competitive binding affinity to human BUB1
[19] = biological target: T2, Tyrosine-protein kinase Mer (Homo sapiens, UniProt Q12866); experiment: Competitive binding affinity to human MERTK
T2 sequence (Q12866 whole entry): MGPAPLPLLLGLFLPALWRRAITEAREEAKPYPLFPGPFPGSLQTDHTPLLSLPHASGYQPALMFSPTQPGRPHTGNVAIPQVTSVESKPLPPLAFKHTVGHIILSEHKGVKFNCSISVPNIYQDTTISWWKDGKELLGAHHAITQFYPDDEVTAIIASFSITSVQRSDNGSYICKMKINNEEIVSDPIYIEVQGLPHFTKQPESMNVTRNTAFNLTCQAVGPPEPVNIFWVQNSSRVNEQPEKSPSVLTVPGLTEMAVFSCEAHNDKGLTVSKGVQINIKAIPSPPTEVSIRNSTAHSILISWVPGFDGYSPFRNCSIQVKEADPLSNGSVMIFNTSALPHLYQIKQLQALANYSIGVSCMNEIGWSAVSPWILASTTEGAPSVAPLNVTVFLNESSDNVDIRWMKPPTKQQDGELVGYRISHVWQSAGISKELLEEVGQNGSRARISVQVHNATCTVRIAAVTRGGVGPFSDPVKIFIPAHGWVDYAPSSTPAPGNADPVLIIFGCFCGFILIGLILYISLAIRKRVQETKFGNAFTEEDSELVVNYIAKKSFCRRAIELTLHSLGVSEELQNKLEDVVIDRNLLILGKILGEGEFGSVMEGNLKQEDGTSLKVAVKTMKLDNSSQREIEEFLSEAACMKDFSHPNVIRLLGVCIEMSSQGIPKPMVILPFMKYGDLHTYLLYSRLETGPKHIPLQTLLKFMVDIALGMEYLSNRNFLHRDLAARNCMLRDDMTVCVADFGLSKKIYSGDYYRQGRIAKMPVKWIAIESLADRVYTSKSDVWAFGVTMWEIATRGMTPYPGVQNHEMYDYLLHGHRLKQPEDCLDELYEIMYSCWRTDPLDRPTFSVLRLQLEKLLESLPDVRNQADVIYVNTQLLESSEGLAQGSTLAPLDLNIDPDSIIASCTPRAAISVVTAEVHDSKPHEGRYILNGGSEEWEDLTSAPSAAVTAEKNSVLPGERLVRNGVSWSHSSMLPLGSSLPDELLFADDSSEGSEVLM

[20] = Drug uptake in blood of Lewis rat collagen-induced arthritis model at 10 mg/kg, po qd administered on day 15 post immunization measured at 4 hrs on day 18; assay type: ADME, organism-based; design: dose 10 mg/kg, route oral; details: read-out: Drug uptake; procedure, shortened: as §2
[21] = Drug uptake in Lewis rat blood at 22 mg/kg, po measured after 4 hrs; assay type: ADME, organism-based; design: dose 22 mg/kg, route oral; details: read-out: Drug uptake
Procedure, shortened: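 Single oral dose of 22 mg/kg to Lewis rats; blood sampled at 2, 4 and 24 h after dosing for compound level and ex vivo FcγR-induced phospho-SLP76 in peripheral blood monocytes.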

[22] = Drug uptake in blood of Lewis rat collagen-induced arthritis model at 3 mg/kg, po qd administered on day 15 post immunization measured at 24 hrs on day 18; assay type: ADME, organism-based; design: dose 3 mg/kg, route oral; details: read-out: Drug uptake; procedure, shortened: as §2
[23] = biological target: Proto-oncogene tyrosine-protein kinase ROS (Homo sapiens, UniProt P08922); experiment: Competitive binding affinity to human ROS1

Tyrosine-protein kinase JAK2, sequence (O60674 whole entry): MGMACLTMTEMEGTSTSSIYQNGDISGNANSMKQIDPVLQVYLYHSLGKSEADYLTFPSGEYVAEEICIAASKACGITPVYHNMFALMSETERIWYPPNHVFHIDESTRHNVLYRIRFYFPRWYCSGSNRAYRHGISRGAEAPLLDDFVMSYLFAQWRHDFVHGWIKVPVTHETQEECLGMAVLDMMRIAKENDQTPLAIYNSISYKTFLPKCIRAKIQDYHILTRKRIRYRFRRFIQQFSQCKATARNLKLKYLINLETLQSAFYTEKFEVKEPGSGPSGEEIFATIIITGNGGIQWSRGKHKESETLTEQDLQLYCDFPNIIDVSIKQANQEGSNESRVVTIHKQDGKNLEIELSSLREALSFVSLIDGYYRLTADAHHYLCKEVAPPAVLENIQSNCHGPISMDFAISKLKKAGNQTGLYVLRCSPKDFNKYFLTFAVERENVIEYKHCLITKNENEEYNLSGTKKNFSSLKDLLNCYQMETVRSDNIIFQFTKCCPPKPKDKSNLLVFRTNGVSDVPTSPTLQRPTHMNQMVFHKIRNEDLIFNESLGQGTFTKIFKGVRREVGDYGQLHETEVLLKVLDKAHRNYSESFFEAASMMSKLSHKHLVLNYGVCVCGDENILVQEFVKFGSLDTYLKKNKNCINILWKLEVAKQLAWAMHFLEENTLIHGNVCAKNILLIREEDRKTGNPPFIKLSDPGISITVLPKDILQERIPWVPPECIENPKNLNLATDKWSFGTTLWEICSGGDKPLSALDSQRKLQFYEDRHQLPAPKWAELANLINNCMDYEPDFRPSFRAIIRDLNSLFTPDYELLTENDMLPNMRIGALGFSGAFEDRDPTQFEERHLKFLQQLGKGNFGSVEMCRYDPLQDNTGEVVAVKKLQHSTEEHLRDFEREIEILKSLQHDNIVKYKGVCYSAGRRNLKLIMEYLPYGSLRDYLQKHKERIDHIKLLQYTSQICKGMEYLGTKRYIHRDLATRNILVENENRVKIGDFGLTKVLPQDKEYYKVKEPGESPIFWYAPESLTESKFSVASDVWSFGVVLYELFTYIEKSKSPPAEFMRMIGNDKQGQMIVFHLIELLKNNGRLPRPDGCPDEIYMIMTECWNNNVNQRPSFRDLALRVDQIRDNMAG
hERG (KCNH2), sequence (Q12809 whole entry): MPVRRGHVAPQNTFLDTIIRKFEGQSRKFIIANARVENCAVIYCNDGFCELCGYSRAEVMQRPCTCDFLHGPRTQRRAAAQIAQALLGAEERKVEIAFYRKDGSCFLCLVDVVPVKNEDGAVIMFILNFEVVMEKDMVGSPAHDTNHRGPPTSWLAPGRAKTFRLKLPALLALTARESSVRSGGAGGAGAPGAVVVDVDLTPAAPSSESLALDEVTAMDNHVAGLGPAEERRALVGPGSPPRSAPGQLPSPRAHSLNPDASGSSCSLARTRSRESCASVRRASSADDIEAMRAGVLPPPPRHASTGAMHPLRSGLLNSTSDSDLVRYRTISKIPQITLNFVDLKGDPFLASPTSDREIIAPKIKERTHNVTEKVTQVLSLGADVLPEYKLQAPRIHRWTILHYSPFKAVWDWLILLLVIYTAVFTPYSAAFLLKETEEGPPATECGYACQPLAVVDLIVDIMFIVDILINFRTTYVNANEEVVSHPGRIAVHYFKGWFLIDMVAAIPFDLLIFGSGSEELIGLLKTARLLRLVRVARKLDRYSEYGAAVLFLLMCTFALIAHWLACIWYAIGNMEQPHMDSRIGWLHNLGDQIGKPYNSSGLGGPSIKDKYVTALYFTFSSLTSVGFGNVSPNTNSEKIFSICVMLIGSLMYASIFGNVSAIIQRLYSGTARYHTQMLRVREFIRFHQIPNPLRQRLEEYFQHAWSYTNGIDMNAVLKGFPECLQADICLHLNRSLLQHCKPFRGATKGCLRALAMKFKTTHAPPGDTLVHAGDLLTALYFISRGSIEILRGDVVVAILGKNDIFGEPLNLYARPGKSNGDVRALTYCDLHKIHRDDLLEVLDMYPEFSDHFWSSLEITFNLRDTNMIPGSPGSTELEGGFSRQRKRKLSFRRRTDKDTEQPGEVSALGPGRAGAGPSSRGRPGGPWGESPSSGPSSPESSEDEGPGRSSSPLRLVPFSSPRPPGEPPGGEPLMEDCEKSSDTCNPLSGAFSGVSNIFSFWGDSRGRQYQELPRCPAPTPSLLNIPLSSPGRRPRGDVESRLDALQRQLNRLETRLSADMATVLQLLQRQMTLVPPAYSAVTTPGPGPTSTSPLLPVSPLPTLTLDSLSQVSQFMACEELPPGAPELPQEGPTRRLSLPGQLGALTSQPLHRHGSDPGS
Mitotic checkpoint serine/threonine-protein kinase BUB1, sequence (O43683 whole entry): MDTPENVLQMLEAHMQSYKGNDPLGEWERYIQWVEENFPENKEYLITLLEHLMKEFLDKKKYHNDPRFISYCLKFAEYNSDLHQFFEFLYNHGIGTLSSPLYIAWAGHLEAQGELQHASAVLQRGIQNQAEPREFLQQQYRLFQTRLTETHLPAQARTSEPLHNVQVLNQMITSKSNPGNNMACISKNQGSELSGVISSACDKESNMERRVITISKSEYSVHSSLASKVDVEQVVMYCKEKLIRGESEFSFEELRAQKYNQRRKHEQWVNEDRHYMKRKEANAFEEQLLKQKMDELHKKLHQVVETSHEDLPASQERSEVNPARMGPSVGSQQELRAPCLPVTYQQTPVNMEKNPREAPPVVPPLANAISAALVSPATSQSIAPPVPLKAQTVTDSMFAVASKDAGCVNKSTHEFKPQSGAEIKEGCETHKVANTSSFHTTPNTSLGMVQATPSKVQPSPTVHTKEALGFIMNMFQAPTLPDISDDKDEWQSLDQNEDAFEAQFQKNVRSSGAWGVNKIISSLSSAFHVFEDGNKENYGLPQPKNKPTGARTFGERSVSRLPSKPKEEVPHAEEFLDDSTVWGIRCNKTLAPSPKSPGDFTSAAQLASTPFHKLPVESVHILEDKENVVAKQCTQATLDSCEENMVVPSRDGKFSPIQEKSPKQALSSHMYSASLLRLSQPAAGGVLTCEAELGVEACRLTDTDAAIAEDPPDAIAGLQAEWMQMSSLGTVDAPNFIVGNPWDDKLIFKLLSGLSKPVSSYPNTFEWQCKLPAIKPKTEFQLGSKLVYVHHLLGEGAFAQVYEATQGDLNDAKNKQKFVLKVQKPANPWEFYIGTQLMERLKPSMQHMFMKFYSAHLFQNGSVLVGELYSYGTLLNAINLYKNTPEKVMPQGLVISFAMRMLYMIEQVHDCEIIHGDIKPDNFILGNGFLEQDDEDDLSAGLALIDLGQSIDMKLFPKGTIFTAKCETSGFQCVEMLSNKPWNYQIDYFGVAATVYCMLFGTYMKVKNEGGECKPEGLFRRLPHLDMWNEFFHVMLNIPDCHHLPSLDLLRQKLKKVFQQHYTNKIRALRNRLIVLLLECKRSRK

concentration at 24 h [2]: 0.156 µM | Drug metabolism [4]: metabolite_notdetected | bioavailability [5]: 60% | concentration at 4 h [6]: 2.89 µM | Vd [8]: 16.4 L/kg | IC50 [9]: 0.035 µM | Kd [11]: 0.053 µM | IC50 [12]: 0.099 µM | AUC/dose (Rattus norvegicus [14]): 1459 nM·h | concentration at 24 h [15]: 0.461 µM | MRT [17]: 8.7 h | Kd [18]: 0.24 µM | Kd [19]: 0.15 µM | concentration at 4 h [20]: 0.866 µM | concentration at 4 h [21]: 1.1 µM | concentration at 24 h [22]: 0.035 µM | Kd [23]: 0.12 µM
Compound: NC(=O)c1nnc(N[C@@H]2CCCC[C@@H]2N)nc1Nc1cccc2cc[nH]c12
Activity (Rattus norvegicus [1]): Active | Activity (Rattus norvegicus [3]): Toxic | Activity (Canis familiaris [7]): Non-toxic | Activity (Rattus norvegicus [10]): Active | Activity (Canis familiaris [13]): Toxic | Activity (Rattus norvegicus [16]): Toxic | inhibition at 10 µM (hERG (KCNH2)): 0%

From ChEMBL document CHEMBL3414433, “Discovery and profiling of a selective and efficacious Syk inhibitor” (J Med Chem, 2015)
